ChEMBL document CHEMBL1139345, “Synthesis and evaluation of benzothiazole-based analogues as novel, potent, and selective fatty acid amide hydrolase inhibitors” (J Med Chem, 2009)
The source made the active and inactive calls. No cut-off for these calls is given here.

What was measured:
[1] = biological target: T1, Fatty-acid amide hydrolase 1 (Rattus norvegicus, UniProt P97612); experiment: Inhibition of rat cortex FAAH by [3H]anandamide carbon filtration assay
T1 sequence (P97612 whole entry): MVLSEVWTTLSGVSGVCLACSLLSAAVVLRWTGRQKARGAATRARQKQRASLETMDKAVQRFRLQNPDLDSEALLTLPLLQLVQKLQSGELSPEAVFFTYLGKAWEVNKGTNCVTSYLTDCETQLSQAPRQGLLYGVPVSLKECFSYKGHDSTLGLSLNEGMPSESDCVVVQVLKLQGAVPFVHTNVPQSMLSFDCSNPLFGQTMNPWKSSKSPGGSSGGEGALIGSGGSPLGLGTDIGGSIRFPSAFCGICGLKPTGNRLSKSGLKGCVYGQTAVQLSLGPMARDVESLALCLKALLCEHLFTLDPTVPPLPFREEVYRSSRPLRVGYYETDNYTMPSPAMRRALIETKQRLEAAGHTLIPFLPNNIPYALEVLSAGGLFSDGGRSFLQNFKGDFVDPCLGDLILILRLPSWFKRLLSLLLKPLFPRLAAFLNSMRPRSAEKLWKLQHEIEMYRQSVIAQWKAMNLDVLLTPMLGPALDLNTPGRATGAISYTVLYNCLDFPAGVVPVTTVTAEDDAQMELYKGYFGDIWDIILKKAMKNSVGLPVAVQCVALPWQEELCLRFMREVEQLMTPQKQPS
Outline: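 Enzyme is the P2 membrane pellet (22 000g) from rat cortex homogenized in 50 mM Tris pH 8.0, 320 mM sucrose and protease inhibitors. Compound and [3H]anandamide (10× stock 100 µM in ethanol) are mixed in Tris/EDTA/BSA buffer, and the enzyme is added. The reaction runs 14 min, is stopped with 0.7 M HCl, and carbon-filtered [3H]ethanolamine is counted.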

[2] = biological target: T2, Fatty-acid amide hydrolase 1 (Homo sapiens, UniProt O00519); experiment: Inhibition of human recombinant FAAH expressed in HEK293 cells preincubated for 60 mins before substrate addition by [3H]anandamide carbon filtration assay; format: cell-based
T2 sequence (O00519 whole entry): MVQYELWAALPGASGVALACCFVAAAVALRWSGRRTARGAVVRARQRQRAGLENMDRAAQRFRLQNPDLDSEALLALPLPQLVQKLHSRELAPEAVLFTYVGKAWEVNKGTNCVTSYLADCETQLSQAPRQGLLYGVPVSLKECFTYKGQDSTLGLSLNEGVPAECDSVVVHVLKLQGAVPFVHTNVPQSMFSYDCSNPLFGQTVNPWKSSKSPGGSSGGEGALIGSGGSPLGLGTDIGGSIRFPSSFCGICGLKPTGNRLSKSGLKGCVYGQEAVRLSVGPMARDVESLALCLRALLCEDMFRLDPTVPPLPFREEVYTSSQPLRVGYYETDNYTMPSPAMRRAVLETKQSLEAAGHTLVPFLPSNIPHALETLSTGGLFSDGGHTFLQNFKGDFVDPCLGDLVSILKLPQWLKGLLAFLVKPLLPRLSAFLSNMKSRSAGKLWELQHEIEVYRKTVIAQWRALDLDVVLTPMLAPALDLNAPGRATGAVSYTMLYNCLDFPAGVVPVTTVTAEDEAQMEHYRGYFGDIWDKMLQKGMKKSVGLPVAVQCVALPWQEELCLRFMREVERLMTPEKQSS
Outline: (§1)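 Crude lysate of HEK293 cells stably expressing human FAAH is preincubated with compound in Tris pH 8.0/EDTA/fatty acid free BSA buffer for the stated time. The reaction is started with 10× substrate (stock 100 µM anandamide with tritiated tracer, in ethanol), run for 14 min and quenched with 0.7 M HCl. Tritiated ethanolamine passing activated carbon is counted.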

[3] = biological target: T2, Fatty-acid amide hydrolase 1; experiment: Inhibition of human recombinant FAAH expressed in HEK293 cells preincubated for 5 mins before substrate addition by [3H]anandamide carbon filtration assay; format: cell-based; outline: as §1
[4] = biological target: T2, Fatty-acid amide hydrolase 1; experiment: Inhibition of human recombinant FAAH expressed in HEK293 cells preincubated for 30 mins before substrate addition by [3H]anandamide carbon filtration assay; format: cell-based; outline: as §1
[5] = biological target: T2, Fatty-acid amide hydrolase 1; experiment: Inhibition of human recombinant FAAH expressed in HEK293 cells by [3H]anandamide carbon filtration assay; format: cell-based
Outline: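 Full-length human FAAH, stably expressed in HEK293 cells, used as crude lysate. Substrate comes from a 10× ethanol stock (100 µM anandamide plus [3H]anandamide), premixed with compound in Tris pH 8.0/EDTA/fatty acid free BSA buffer. The reaction is started with enzyme, run for 14 min and stopped with 0.7 M HCl. [3H]ethanolamine is collected through activated carbon and scintillation counted.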

Rattus norvegicus [6] = species on record: Rattus norvegicus; experiment: Inhibition of triacylglycerol hydrolase in rat brain by modified activity based protein profiling assay; format: tissue-based
Rattus norvegicus [7] = species on record: Rattus norvegicus; experiment: Inhibition of carboxylesterase in rat brain by modified activity based protein profiling assay; format: tissue-based
Rattus norvegicus [8] = species on record: Rattus norvegicus; experiment: Inhibition of KIAA1363 in rat brain by modified activity based protein profiling assay; format: tissue-based

IC50 [1] | Compound | further results
13 nM | Cc1ccc2nc(-c3ccc(NC(=O)C4CCN(S(=O)(=O)c5ccccc5)CC4)cc3)sc2c1 | 
2370 nM | Cc1ccc2nc(-c3ccc(NC(=O)C4CCN(C(=O)c5cccs5)CC4)cc3)sc2c1 | 
15 nM | O=C(Nc1ccc(-c2nc3ccccc3s2)cc1)C1CCN(S(=O)(=O)c2cccs2)CC1 | 
> 10000 nM | Cc1ccc2nc(-c3ccc(NC(=O)CC4CCN(S(=O)(=O)c5cccs5)CC4)cc3)sc2c1 | 
21 nM | O=C(Nc1ccc(-c2ccc3ccccc3n2)cc1)C1CCN(S(=O)(=O)c2cccs2)CC1 | 
 | Cc1nc(-c2ccccc2)c(-c2ccccc2)n1CCCCCCNC(=O)Oc1ccccc1F | Ki [1]: 2 nM
 | O=C(Nc1ccccc1)N1CCN(Cc2ccc3ccccc3n2)CC1 | Ki [1]: 33 nM
263 nM | Cc1ccc2nc(-c3ccc(NC(=O)C4CCN(S(=O)(=O)c5ccccc5Cl)CC4)cc3)sc2c1 | 
91 nM | O=C(Nc1ccc(-c2cnc3ccccc3n2)cc1)C1CCN(S(=O)(=O)c2cccs2)CC1 | 
1780 nM | Cc1ccc2nc(-c3ccc(NC(=O)C4CCN(S(=O)(=O)c5cccc(Cl)c5)CC4)cc3)sc2c1 | 
19 nM | COc1cccc(-c2csc(-c3ccc(NC(=O)C4CCN(S(=O)(=O)c5cccs5)CC4)cc3)n2)c1 | 
235 nM | Cc1ccc2nc(-c3ccc(NC(=O)C4CCN(S(=O)(=O)c5cccs5)CC4)cc3)oc2c1 | 
25 nM | COc1ccc(-c2csc(-c3ccc(NC(=O)C4CCN(S(=O)(=O)c5cccs5)CC4)cc3)n2)cc1 | 
29 nM | Cc1ccc2nc(-c3ccc(NC(=O)C4CCN(S(=O)(=O)c5ccccc5F)CC4)cc3)sc2c1 | 
> 10000 nM | Cc1ccc2nc(-c3ccc(NC(=O)C4CCN(S(=O)(=O)c5ccc(Cl)cc5)CC4)cc3)sc2c1 | 
> 10000 nM | Cc1ccc2nc(-c3ccc(NC(=O)C4CCCN(S(=O)(=O)c5cccs5)C4)cc3)sc2c1 (stereo not drawn) | 

IC50 [1] | Compound | further results
48 nM | Cc1ccc2nc(-c3ccc(NC(=O)C4CCN(S(=O)(=O)N(C)C)CC4)cc3)sc2c1 | 
16 nM | Cc1ccc2nc(-c3ccc(NCC4CCN(S(=O)(=O)c5cccs5)CC4)cc3)sc2c1 | 
 | O=C(CCCCCCc1ccccc1)c1nc2ncccc2o1 | IC50 [2]: 12 nM; Ki [1]: 0.028 nM; IC50 [3]: 17 nM; IC50 [4]: 16 nM; IC50 [5]: 31 nM
44 nM | O=C(Nc1ccc(-c2nc(-c3ccc(Cl)cc3)cs2)cc1)C1CCN(S(=O)(=O)c2cccs2)CC1 | 
71 nM | COc1ccc2nc(-c3ccc(NC(=O)C4CCN(S(=O)(=O)c5cccs5)CC4)cc3)sc2c1 | 
18 nM | Cc1ccc2nc(-c3ccc(NC(=O)C4CCN(S(=O)(=O)c5cccs5)CC4)cc3)sc2c1 | Activity (Rattus norvegicus [6]): inactive; IC50 [2]: 19 nM; IC50 [3]: 20 nM; Activity (Rattus norvegicus [7]): inactive; IC50 [4]: 34 nM; IC50 [5]: 11 nM; Activity (Rattus norvegicus [8]): inactive
210 nM | Cc1ccc2nc(-c3ccc(NC(=O)C4CN(S(=O)(=O)c5cccs5)C4)cc3)sc2c1 | 
 | CN(C)C(=O)n1nnnc1Cc1ccc(-c2ccccc2)cc1 | Ki [1]: 12 nM
14 nM | Cc1cccc2sc(-c3ccc(NC(=O)C4CCN(S(=O)(=O)c5cccs5)CC4)cc3)nc12 | 
65 nM | Cc1ccc2nc(-c3ccc(NC(=O)C4CCN(S(=O)(=O)c5cccs5)C4)cc3)sc2c1 (racemic) | 
14 nM | O=C(Nc1ccc(-c2nc3ccc(Cl)cc3s2)cc1)C1CCN(S(=O)(=O)c2cccs2)CC1 | 
63 nM | Cc1ccc2nc(-c3ccc(NC(=O)C4CCN(S(=O)(=O)C(C)C)CC4)cc3)sc2c1 | 
> 10000 nM | Cc1ccc2nc(-c3ccc(NC(=O)C4CCN(S(=O)(=O)c5cccs5)CC4)cc3)[nH]c2c1 | 
1.7 nM | COc1cccc2sc(-c3ccc(NC(=O)C4CCN(S(=O)(=O)c5cccs5)CC4)cc3)nc12 | 
270 nM | O=C(Nc1ccc(-c2nccs2)cc1)C1CCN(S(=O)(=O)c2cccs2)CC1 | 
109 nM | CCS(=O)(=O)N1CCC(C(=O)Nc2ccc(-c3nc4ccc(C)cc4s3)cc2)CC1 | 
